# Measurements taken from PubChem BioAssay AID720574 (Broad Institute, 2013).
# Screen size: about 96,000 compounds; about 140 (0.15%) were called active.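 How the source made its calls: active means mean replicate inhibition above about 25%, with at least 55% of replicates also reaching it (limit read from the data, passing the limit was not always enough); inconclusive means only one of those two conditions met; inactive means neither condition met.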 The sample as a whole holds a higher share of actives than the screen did.
# Biological target: Lysine-specific demethylase 4C (Homo sapiens) (UniProt Q9H3R0)
# Sequence (Q9H3R0 2-372 limits assumed): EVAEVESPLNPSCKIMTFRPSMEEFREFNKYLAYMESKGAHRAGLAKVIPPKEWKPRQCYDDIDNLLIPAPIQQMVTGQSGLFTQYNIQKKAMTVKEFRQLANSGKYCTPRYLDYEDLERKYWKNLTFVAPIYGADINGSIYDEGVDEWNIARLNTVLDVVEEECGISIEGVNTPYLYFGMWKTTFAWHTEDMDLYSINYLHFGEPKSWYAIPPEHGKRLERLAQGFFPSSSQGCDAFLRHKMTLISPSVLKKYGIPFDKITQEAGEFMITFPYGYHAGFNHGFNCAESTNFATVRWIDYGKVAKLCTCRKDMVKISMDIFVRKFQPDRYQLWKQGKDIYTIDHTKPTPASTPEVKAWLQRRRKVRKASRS
# Experiment: inhibitors of GASC-1 (KDM4C) histone demethylase, primary screen, biochemical, single concentration HTS (AID 720574)
# Conditions: GST-KDM4C 2-372, H3K9me3 peptide, LANCE TR-FRET; at 12.5 µM; active compounds read high
# In short: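 System – N-terminal GST-fused human GASC-1 (KDM4C) fragment, residues 2-372 · Input – enzyme final amount 10 nM · Technique – LANCE TR-FRET, Eu antibody, ULight-streptavidin, EDTA, ex 340 nm, em 618/671 nm · Medium – HEPES buffer, pH 7.5, plus ascorbate · Incubation – enzyme reaction 30 min, then detection 60 min, both room temperature · Reagent – H3K9me3 peptide with Fe(II)/2OG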
row,SMILES,inhibition
1,O=C(c1ccccn1)N1CC2(C1)[C@@H](c1ccccc1)[C@@H](CO)N2C(=O)C1CCC1,-1.3% (inactive)
2,CS(=O)(=O)N1CC2(C1)[C@H](c1ccccc1)[C@H](CO)N2Cc1ccc(F)cc1,0.43% (inactive)
3,C[C@@H]1CN([C@@H](C)CO)C(=O)c2cc(C#C[C@@H](C)O)cnc2O[C@H]1CN(C)CC1CCOCC1,4.17% (inactive)
4,CCCN1[C@@H]2c3ccc(-c4ccccc4)c(=O)n3C[C@@H]2[C@@H](CO)[C@@H]1C(=O)N(C)C,0.941% (inactive)
5,COc1cccc(NC(=O)N[C@@H]2CC[C@H](CC(=O)Nc3ccccc3)O[C@@H]2CO)c1,-0.777% (inactive)
6,O=C(C[C@H]1CC[C@H]2[C@@H](COC[C@H](O)CN2S(=O)(=O)c2cccc(F)c2)O1)NC1CCC1,0.711% (inactive)
7,COc1ccc(NC(=O)N(C)C[C@@H]2Oc3ccc(NS(=O)(=O)c4ccc(C)cc4)cc3CC(=O)N([C@@H](C)CO)C[C@H]2C)cc1,6.92% (inactive)
8,CO[C@H]1CN(C)C(=O)c2cc(NS(C)(=O)=O)ccc2OC[C@@H](C)N(C(=O)NC(C)C)C[C@@H]1C,1.54% (inactive)
9,CCCC(=O)Nc1ccc2c(c1)C(=O)N(C)C[C@H](OC)[C@H](C)CN(C(=O)c1ccccn1)[C@H](C)CO2,0.027% (inactive)
10,C/C=C/c1ccccc1[C@@H]1[C@@H](C#N)N(C(=O)Cc2ccccn2)[C@H]1CO,0.483% (inactive)
11,O=C(NC1Cc2ccccc2C1)[C@H]1[C@H](CO)[C@H]2Cn3c(ccc(C4=CCCCC4)c3=O)[C@H]2N1CC1CC1,3.76% (inactive)
12,O=C(NC1CCCC1)[C@H]1[C@H](CO)[C@H]2Cn3c(ccc(-c4ccccc4)c3=O)[C@H]2N1CCc1ccccc1,3.27% (inactive)
13,O=C(NC[C@@H]1N[C@@H](CO)[C@H]1c1ccc(-c2cccnc2)cc1)c1cccc(F)c1,-0.99% (inactive)
14,COCC(=O)N(C)C[C@H]1Oc2cc(C#C[C@@H](C)O)ccc2S(=O)(=O)N([C@H](C)CO)C[C@H]1C,0.918% (inactive)
15,O=C(NCc1ccncn1)[C@@H]1[C@@H](CO)[C@@H]2Cn3c(ccc(-c4ccc(F)cc4)c3=O)[C@@H]2N1CC1CC1,12.7% (inactive)
16,CCCC(=O)Nc1ccc2c(c1)C(=O)N(C)[C@@H]1CC[C@H](CC(=O)NCCOC)O[C@H]1CO2,0.186% (inactive)
17,C[C@H](CO)N1C[C@H](C)[C@@H](CN(C)C(=O)c2ccncc2)Oc2cc(/C=C/c3ccccc3)ccc2S1(=O)=O,-4.23% (inactive)

row,SMILES,inhibition
1,CO[C@H]1CN(C)C(=O)c2ccc(NC(C)=O)cc2OC[C@@H](C)N(C(=O)CN(C)C)C[C@@H]1C,-0.377% (inactive)
2,CC(=O)N1[C@H](CO)[C@H](c2ccc(-c3ccccc3)cc2)[C@H]1CNC(=O)NC(C)C,-0.299% (inactive)
3,CO[C@H]1CN(C)C(=O)c2ccc(NC(=O)Cc3ccccc3)cc2OC[C@@H](C)N(C(C)=O)C[C@H]1C,-0.332% (inactive)
4,C/C=C/c1ccc([C@@H]2[C@@H](CO)N(C(=O)CN(C)C)C23CN(C(=O)C2CCCC2)C3)cc1,0.163% (inactive)
5,CCC(=O)Nc1ccc2c(c1)C(=O)N(C)C[C@@H](OC)[C@@H](C)CN(C(=O)CN(C)C)[C@@H](C)CO2,1.55% (inactive)
6,CO[C@H]1CC[C@@H]2CCOc3c(C#N)cccc3C(=O)N(C)C[C@@H](OC)[C@H](C)C(=O)N(C)C[C@H]1O2,0.229% (inactive)
7,C[C@@H]1CN([C@@H](C)CO)S(=O)(=O)c2ccc(C#Cc3ccc(F)cc3)cc2O[C@@H]1CN(C)CC1CC1,-2.29% (inactive)
8,CO[C@@H]1CN(C)C(=O)c2cc(NC(=O)c3cccc(Oc4ccccc4)c3)ccc2OC[C@H](C)NC[C@@H]1C,-0.467% (inactive)
9,C[C@@H]1CN([C@@H](C)CO)S(=O)(=O)c2ccc(C#Cc3ccc(F)cc3)cc2O[C@H]1CN(C)C(=O)NC1CCCC1,55.9% (active)
10,CN1c2ccc(-c3cccc(F)c3)cc2[C@H]2[C@H](CCN2C(=O)C2CCCC2)[C@@H]1CO,5.91% (inactive)
11,CCCNC(=O)N(C)C[C@H]1Oc2cc(C#C[C@@H](C)O)ccc2S(=O)(=O)N([C@H](C)CO)C[C@H]1C,7.38% (inactive)
12,CN1C(=O)c2cc(NC(=O)C3CCC3)ccc2OC[C@@H]2O[C@@H](CC(=O)NCCc3ccncc3)CC[C@H]21,1.45% (inactive)
13,Cc1ccc(S(=O)(=O)NCC[C@H]2CC[C@H](NC(=O)c3ccccn3)[C@H](CO)O2)cc1,-1.29% (inactive)
14,Cc1ccccc1S(=O)(=O)N1[C@H](CO)[C@@H](c2ccc(-c3ccccc3)cc2)[C@@H]1C#N,-3.67% (inactive)
15,O=C(C[C@H]1C[C@H]2c3cc(NC(=O)C4CCOCC4)ccc3O[C@H]2[C@@H](CO)O1)NCCN1CCCCC1,1.06% (inactive)
16,C[C@H](CO)N1C[C@H](C)[C@@H](CN(C)C(=O)C2CC2)Oc2cc(C#CC(C)(C)O)ccc2S1(=O)=O,-1.72% (inactive)
17,C/C=C/c1ccc([C@H]2[C@@H](CO)N(C(=O)C3CC3)[C@@H]2CNC(=O)NC(C)C)cc1,0.927% (inactive)
